# The list is not random: actives were taken first. Their share in the collection is about 3.7%.
# Dynein transport: inhibitors of GR-EGFP nuclear translocation, primary screen, dynein cargo transport inhibitor project, imaging, high-content, 3617.4 mouse cells | z-score, hits read low | AID 1381, 2008 | test concentration mostly 20 µM; stimulated with dexamethasone, 1 µM; stronger effect = lower value | actives 0.47% (n = 220,000);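 active = plate z-score of nuclear minus cytoplasmic receptor signal below a set negative limit, without overly bright fluorescence or cell loss, cut at about -3.5 in these data, passing the limit was not always enough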;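 also: z-score of nuclear minus cytoplasmic ring GR-EGFP intensity difference per well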
#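 Also added: dexamethasone, 1.0 µM final. Medium: tet-free, stripped-serum medium. Detection: fixed, Hoechst-stained cells imaged at 10x for EGFP. Read-out: nuclear-to-cytoplasmic GR-EGFP distribution per well. Times: induction 48 h, compound 1 h, agonist 30 min.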
# B2AR ag: beta2AR agonists driving receptor internalization, primary screen, cell-based, FAP fluorogen, flow cytometry; Beta-2 adrenergic receptor (Homo sapiens), P07550; Am2.2-beta2AR cells; response, % (concentration not given with the values); actives 0.43% (n = 340,000);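 active = response above a set limit, near 3 SD of response in nonfluorescent compounds, cut at about 42% in these data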
# UPR XBP1 act: activators of adaptive XBP1 UPR arm, primary screen, cell-based, CHO-XBP1 luciferase reporter, luminescence, uHTS; actives 0.33% (n = 330,000); activation, % at 20 µM; IRE1-XBP1 UPR activation; percent of tunicamycin response, DMSO as zero;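 active = versus positive control, 20 µM dose yields 30% or more activation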;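 also: 100% = tunicamycin at 10 µg/mL and 0% = DMSO only wells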
#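 Material: IRE1-XBP1 luciferase reporter CHO line / Quantity: one thousand reporter cells per well / Buffer or medium: F12 with 10% serum / Compound: 20 µM single concentration, DMSO 1% / Times: 6 h treatment, 37 °C / Detection: Steady-Glo luciferase glow luminescence, 10 min after reagent addition / Benchmarks: tunicamycin high, DMSO low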
# UPR CHOP act: activators of apoptotic CHOP UPR arm, primary screen, cell-based, CHO-CHOP luciferase reporter, luminescence, uHTS. UPR activation; percent of tunicamycin response over DMSO baseline. activation, % at 10 µM. actives 0.34% (n = 330,000);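 active = at 10 µM dose, activation of 40% or more, normalized to positive control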;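 also: 100% = tunicamycin at 10 µg/mL and 0% = DMSO alone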
#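 Assay system: CHO cells with stable CHOP pathway luciferase reporter; Buffer or medium: F12 plus 10% serum; Times: 16-18 h cell attachment, then 6 h compound exposure, 37 °C; Signal: luciferase luminescence; Read-out basis: percent activation relative to tunicamycin control; Control set: tunicamycin high control, DMSO low control.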
# MDM2 E3 inh: MDM2-luciferase reporter signal enhancers, primary screen, MDM2 E3 ligase inhibitor project, cell-based, luminescence, 1536-well; E3 ubiquitin-protein ligase Mdm2 (Homo sapiens), Q00987; cell-based MDM2 ubiquitination luciferase reporter, 2 h; 0 = plate control, 100 = twice control, blank-subtracted; signal enhancement, % at 5 µM; actives 0.11% (n = 210,000); AID 1230, 2008;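 active = signal enhancement of 30% or more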;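 also: luminescence tracks abundance of the self-degrading MDM2-luciferase fusion protein; higher signal means inhibition of MDM2 E3 ligase activity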
#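 Assay system: mammalian cells stably expressing self-ubiquitinating, self-degrading MDM2 E3–luciferase fusion. Quantity: 2000 cells in each well. Medium: DMEM culture medium. Compound dosing: single-point 5 µM. Timing: cell settling 4 h, compound treatment 2 h, both 37 °C. Technique: luciferase luminescence. Read-out basis: percent signal gain over controls, blank-subtracted. Benchmarks: plate controls and plate blanks.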
# Mdm2-MdmX inh: inhibitors of human Mdm2-MdmX association, primary screen, cell-based, luminescence, split luciferase, SaOS-2, uHTS. actives 3% (n = 330,000). inhibition, % at 8 µM. SaOS-2 split-luciferase Mdm2/MdmX complementation;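 active = inhibition of at least 50% at 8 µM in the primary screen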
# Beta2AR ag CP1: beta2AR agonists via receptor internalization, confirmation, cell-based, FAP fluorogen, flow cytometry, single point, cherry pick 1; shares compounds with B2AR ag; Am2.2-beta2AR cells, FAP surface receptor; stronger effect = lower value; percent response (surface receptor), % at 10 µM; actives 25% (n = 1,100);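 active = surface receptor percent response at or below 58%, roughly 3 SD from nonfluorescent compounds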
# B2AR FAP counter: counter-screen for beta-2AR agonists: fluorescence in Am2.2 cells. shares compounds with B2AR ag. FAP fluorogen flow cytometry, fluorescence counterscreen; stronger effect = lower value. calls only at 10 µM. 1,100 tested, under 10 active. AID 588765;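 active = percent response below a set limit in fluorescence channel 1 and below 50% in channel 8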
# The depositor's hits bear a star; i = inactive; · = no result shown.
SMILES,Dynein transport,B2AR ag,UPR XBP1 act,UPR CHOP act,MDM2 E3 inh,Mdm2-MdmX inh,Beta2AR ag CP1,B2AR FAP counter
CCc1cccc(C)c1NC(=O)CN(C)S(=O)(=O)c1ccc(-c2ccc(=O)[nH]n2)s1,·,1,-6,4,·,22,·,·
COc1cc(NC(=O)c2ccco2)c(OC)cc1NC(=O)c1cc(OC)c(OC)c(OC)c1,3,0,-2,-1,-11,49,126,i
O=C(O)c1c2c(nc3ccccc13)/C(=C/c1ccc(OC(F)F)cc1)CCC2,·,0,0,-1,·,-9,·,·
Cc1ccc(S(=O)(=O)N2CCOCC2)cc1NC(=O)CNCC1CCCCC1,0.18,-17,-3,1,3,0,·,·
C/C(=N\NC(=O)c1ccccc1Cl)c1ccccn1,·,6,7,21,·,48,·,·
COc1cccc2sc3cc(C#CC4(O)CCCCC4)ccc3c(=O)c12,·,50*,-3,3,·,0,98,i
Oc1ccc(-c2cn3c(n2)SCC3)cc1,0.49,-7,-2,-2,-12,13,·,·
Cc1cc(-c2ccc(C)c(S(=O)(=O)N3CCN(c4ccc(F)cc4)CC3)c2)on1,·,-9,-3,1,·,42,·,·
Cc1ccc(C(=O)NNC(=O)c2n[nH]c(=O)c3ccccc23)cc1C,·,3,-3,1,·,6,·,·
NC(=O)NC(CC(=O)NNC(=O)c1cccs1)c1ccc(Cl)cc1 (stereo unspecified),·,-3,1,0,·,-13,·,·
COc1ccc(C(=O)NCC(c2ccco2)N2CCc3ccccc32)cc1 (stereo unspecified),·,54*,5,1,·,49,91,i
CC(=O)N1c2ccccc2C(C)(c2ccccc2)CC1(C)C (stereo unspecified),1.3,54*,-1,0,-36,8,45*,i
CC1(C)Cc2c(c(-c3ccco3)nc3sc4c(NCCO)ncnc4c23)CO1,1.5,100*,6,1,3,23,16*,i
O=C(Nc1ccc(S(=O)(=O)N2CCCCC2c2cccnc2)cc1)c1ccccc1F (stereo unspecified),-0.5,-5,-1,-1,-5,13,134,i
Cc1ccc(N=c2c([N+](=O)[O-])nn(-c3ccc4c(c3)OCCO4)n2O)c(Cl)c1,1.1,·,-6,-9,-6,40,·,·
CC1(C)Cc2c(c(N3CCCC3)nc3sc4c(N5CCN(CCO)CC5)ncnc4c23)CO1,3.9,71*,5,0,-4,11,46*,i
Cc1ccc(-n2ncc(C(=O)Nc3cc(Cl)cc(Cl)c3)c2C2CCNCC2)cc1C,-0.53,56*,·,·,-14,·,76,i
O=C(N[C@@H](Cc1ccccc1)C(=O)OCc1ccccc1)c1nc[nH]c1C(=O)NCc1ccccc1,-0.38,63*,-1,-1,·,4,106,i
